# Measurements published in ChEMBL document CHEMBL4342502, “Synthesis and Antichlamydial Activity of Molecules Based on Dysregulators of Cylindrical Proteases” (J Med Chem, 2020).
# Calls of active or inactive are those of the source. The calls are words filed in the database; no cut-off is given here.
# Assays:
# Chlamydia trachomatis [1] = test: Inhibition of recombinant Chlamydia trachomatis Serovar LGV-L2 C-terminal 6xhis-tagged ClpP1/ClpP2 dimer expressed in Escherichia coli at 0.1 to 1 uM by […] fluorescent peptide assay
# Chlamydia trachomatis [2] = test: (§1) Anti-chlamydial activity against Chlamydia trachomatis Serovar LGV-L2 infected in Hep2 cells assessed as reduction in chlamydial infectivity by measuring decrease in inclusion forming units at 50 ug/ml treated at 8 hrs post-infection and 24 hrs later re-infecting fresh Hep2 cells monolayer with infected cells and measured at 24 hrs post re-infection by immunofluorescence staining based microscopy analysis; format: functional, organism-based
# Procedure, shortened: (§2)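 HEp-2 cells in DMEM with 10% FBS, infected with C. trachomatis L2 at MOI 1. Compounds added 8 hpi in triplicate; DMSO stocks at 50 mg/mL. At 24 hpi lysates collected in sucrose storage medium, frozen at −80 °C, and used to infect fresh HEp-2 monolayers in 10-fold dilutions. After 24 h, stained with goat anti-MOMP and Alexa488 secondary. Inclusions counted in 15 fields at 20x; IFU = mean count per field corrected for dilution.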
# Chlamydia trachomatis [3] = test: as §1, with “inclusion growth” for “infectivity”, “appearance of small and irregular inclusions” for “decrease in inclusion forming units”; format: functional, organism-based; procedure, shortened: as §2
# HEp-2 = test: Toxicity in human Hep2 cells infected with Chlamydia trachomatis Serovar LGV-L2 at 100 ug/ml treated at 8 hrs post-infection and 24 hrs later re-infecting fresh Hep2 cells monolayer with infected cells and measured at 24 hrs post re-infection by immunofluorescence staining based microscopy analysis; format: cell-based
# Chlamydia trachomatis [4] = test: as §1, with “inclusion growth” for “infectivity”, “appearance of small and irregular inclusions” for “decrease in inclusion forming units”, “50 to 100” for “50”; format: functional, organism-based; procedure, shortened: as §2
# Chlamydia trachomatis [5] = test: as §1, with “inclusion growth” for “infectivity”, “appearance of small and irregular inclusions” for “decrease in inclusion forming units”, “12.5” for “50”, “analysis relative to control” for “analysis”; format: functional; conditions: Serovar LGV-L2, HEp-2; procedure, shortened: as §2
# Chlamydia trachomatis [6] = test: as §1, with “in chlamydial growth by measuring” for “in chlamydial infectivity by measuring”, “units at 5.2 to 50 ug/ml” for “units at 50 ug/ml”; format: functional, organism-based; procedure, shortened: as §2
# Chlamydia trachomatis [7] = test: Anti-Chlamydial activity against Chlamydia trachomatis Serovar LGV-L2 infected in Hep2 cells assessed as reduction in size and number of chlamydial inclusion at 5.2 to 50 ug/ml treated at 8 hrs post-infection and 24 hrs later re-infecting fresh Hep2 cells monolayer with infected cells and measured at 24 hrs post re-infection by immunofluorescence staining based microscopy analysis; format: functional, organism-based; procedure, shortened: as §2
# Chlamydia trachomatis [8] = test: (§3) Anti-chlamydial activity against Chlamydia trachomatis Serovar LGV-L2 infected in Hep2 cells assessed as reduction in chlamydial inclusion yield at 50 ug/ml treated at 8 hrs post infection and incubated for 16 hrs followed by compound washout and further incubated for 24 hrs by immunofluorescence staining based microscopic assay; format: functional, organism-based
# Procedure, shortened: (§4)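 Medium was then removed, wells washed three times with Hanks' balanced salt solution, and compound-free medium added; incubation continued 24 h. Read-out by IFU re-infection and anti-MOMP immunofluorescence, as in the IFU protocol.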
# Chlamydia trachomatis [9] = test: as §3, with “48” for “24”; format: functional, organism-based
# Chlamydia trachomatis [10] = test: as §3, with “Bacteriostatic” for “Anti-chlamydial”, “of” for “in chlamydial”, “size” for “yield”; format: functional, organism-based; procedure, shortened: as §4
# Chlamydia trachomatis [11] = test: as §3, with “Bacteriostatic” for “Anti-chlamydial”, “loss of” for “reduction in chlamydial”, “morphology” for “yield”; format: functional, organism-based; procedure, shortened: as §4
# [12] = (§5) Activation of recombinant mouse C-terminal 6xHis-tagged ClpP expressed in Escherichia coli assessed as induction of casein degradation at 0.1 to 1 uM using FITC-labelled casein as substrate pretreated with enzyme for 30 mins followed by substrate addition and measured every 3 mins for 3 hrs in absence of AAA+ chaperone by fluorescence based tecan-plate reader assay
# Procedure, shortened: (§6)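 Recombinant C-terminal His6-tagged ClpP, expressed in a clpAPX-null E. coli strain and purified (mammalian ClpP without mitochondrial signal, codon-optimized). ClpP at 1 or 0.1 μM (E. coli), 1 μM (human, mouse) or 6 μM (chlamydial ClpP1 and ClpP2) preincubated with compound or DMSO, 30 min, 32 °C, in HEPES pH 7.6/KCl/MgCl2/DTT/glycerol buffer. 20 μM FITC-casein then added. Fluorescence (ex 490/em 525 nm) read every 3 min for 3 h. At least three runs on at least two protein preparations.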
# [13] = biological target: ATP-dependent Clp protease proteolytic subunit (Escherichia coli (strain K12)) (UniProt P0A6G7); test: as §5, with “recombinant” for “recombinant mouse C-terminal 6xHis-tagged ClpP expressed in”, “coli ClpP” for “coli”; procedure, shortened: as §6
# Chlamydia trachomatis [14] = test: as §5, with “Chlamydia trachomatis Serovar LGV-L2” for “mouse”, “6xhis-tagged ClpP1” for “6xHis-tagged ClpP”, “absence” for “absence of AAA+”; procedure, shortened: as §6
# Escherichia coli = test: Antibacterial activity against Escherichia coli K12 assessed as bacterial growth inhibition at 32 ug/ml measured after 16 hrs by broth microdilution method; format: functional, organism-based; conditions: K-12
# Procedure, shortened: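 Broth microdilution in Mueller Hinton broth, triplicate. Direct colony suspension at 1.5 x 10^8 CFU/mL diluted to ~10^5 CFU/mL. Serial dilutions made from DMSO stocks at 1 mg/mL; vancomycin positive control, blank medium negative control. Incubated 16 h at optimum temperature. MIC is the lowest concentration without visible growth at 600 nm; mean of triplicate determinations.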
# [15] = Cytotoxicity against immortal human HaCaT cells assessed as reduction in cell viability at 50 ug/ml after 24 hrs by CCK-8 assay relative to control; format: cell-based; conditions: read-out: INH
# Procedure, shortened: (§7)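 HeLa 229 and HaCaT cells in DMEM with 10% FBS and 1% penicillin/streptomycin, 37 °C, 5% CO2, seeded at 5000 cells/well. Next day treated with 50 μg/mL in triplicate, with matching DMSO controls. After 24 h, CCK-8 added for 2 h; corrected absorbance read at 450 nm.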
# [16] = Drug metabolism in human liver microsomes assessed as 1-[4-[(4-chlorophenyl)methyl]piperazin-1-yl]-2-methyl-2-[[5-(trifluoromethyl)-2-pyridyl]sulfonyl]propan-1-one formation at 1 ug/ml after 10 to 60 mins by LC-MS/MS analysis; format: ADME, Microsome
# [17] = Toxicity in Drosophila melanogaster assessed as survival rate at 0.25 to 1 mM; conditions: 1000 µM
# Procedure, shortened: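 Drosophila SMART assay using third-instar larvae (72 ± 4 h) from ST and HB crosses. Larvae exposed in hydrated instant mashed-potato medium at 0.25, 0.5 and 1.0 mM final. Vehicle control: water with 1% Tween-80 and 3% ethanol. Survival of treated groups compared statistically with the vehicle control.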
# Chlamydia trachomatis [18] = test: as §5, with “Chlamydia trachomatis Serovar LGV-L2” for “mouse”, “6xhis-tagged ClpP1/ClpP2 dimer” for “6xHis-tagged ClpP”, “presence” for “absence”
# HaCaT = test: Cytotoxicity against immortal human HaCaT cells assessed as reduction in cell viability at 50 ug/ml after 24 hrs by CCK-8 assay; format: cell-based; procedure, shortened: as §7
# [19] = Hepatic intrinsic clearance in human liver microsomes at 1 ug/ml measured per kg body weight up to 60 mins by LC-MS/MS analysis; format: ADME, Microsome; conditions: 1 h
# ATP-dependent Clp protease proteolytic subunit (Escherichia coli (strain K12)), sequence (P0A6G7 whole entry): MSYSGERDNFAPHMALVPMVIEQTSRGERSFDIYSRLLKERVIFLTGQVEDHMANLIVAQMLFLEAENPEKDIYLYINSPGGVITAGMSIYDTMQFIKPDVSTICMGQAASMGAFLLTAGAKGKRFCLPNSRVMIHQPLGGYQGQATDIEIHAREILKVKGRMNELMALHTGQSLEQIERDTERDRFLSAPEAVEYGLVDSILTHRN
structure (smiles),measurement,setting,value
CC(C)(C(=O)N1CCN(Cc2ccc(Cl)cc2)CC1)S(=O)(=O)c1ccc(C(F)(F)F)cn1,inhibition,Chlamydia trachomatis [1],inactive
same,inhibition,Chlamydia trachomatis [2],Active
same,inhibition,Chlamydia trachomatis [3],Active
same,Activity,HEp-2,Non-Toxic
same,inhibition,Chlamydia trachomatis [4],Active
same,inhibition at 12.5 µg/mL,Chlamydia trachomatis [5],60%
same,inhibition,Chlamydia trachomatis [6],Active
same,inhibition,Chlamydia trachomatis [7],Active
same,inhibition,Chlamydia trachomatis [8],inactive
same,inhibition,Chlamydia trachomatis [9],inactive
same,inhibition,Chlamydia trachomatis [10],Active
same,inhibition,Chlamydia trachomatis [11],Active
same,Activity,[12],Not Active
same,Activity,[13],Active
same,Activity,Chlamydia trachomatis [14],inactive
same,inhibition,Escherichia coli,inactive
same,"cytotoxicity at 24 h, 50 ug/ml",[15],50%
same,Drug metabolism,[16],Metabolite_Detected
same,Activity,[17],Non-Toxic
same,Activity,Chlamydia trachomatis [18],inactive
CC(C)(C(=O)NCCCc1ccccc1)S(=O)(=O)c1ccc(C(F)(F)F)cc1,inhibition,Chlamydia trachomatis [2],Active
same,Activity,[12],Active
same,Activity,Chlamydia trachomatis [14],Active
same,inhibition,Escherichia coli,inactive
same,Activity,HaCaT,Toxic
same,CLH,[19],891 mL/min/kg
same,Activity,[17],Non-Toxic
